The list is not random: actives were taken first. Their share in the collection is about 4.4%.
EBI2 antag: blocks human EBI2 receptor beta-arrestin signaling. P32249. inhibition, % at 5 µM. AID 651636. 360,000 tested, 0.81% active. EBI2 beta-arrestin recruitment, luminescence, 7a,25-OHC stimulated; in the data active means inhibition above about 38%;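 further: enzyme fragment complementation signal reports receptor beta-arrestin coupling in cells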
Target sequence (P32249 whole entry, looked up, the tested form may be a part): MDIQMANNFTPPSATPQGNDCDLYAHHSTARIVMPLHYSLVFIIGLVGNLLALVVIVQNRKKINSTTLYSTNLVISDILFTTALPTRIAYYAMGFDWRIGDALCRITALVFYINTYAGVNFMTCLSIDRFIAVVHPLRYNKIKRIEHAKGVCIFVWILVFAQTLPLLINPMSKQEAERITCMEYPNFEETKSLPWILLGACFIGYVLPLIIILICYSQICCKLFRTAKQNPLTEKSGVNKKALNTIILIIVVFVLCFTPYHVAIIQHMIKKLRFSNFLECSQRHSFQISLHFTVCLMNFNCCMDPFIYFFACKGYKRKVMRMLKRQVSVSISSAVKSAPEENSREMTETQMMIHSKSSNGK
GRIN3A LBD mod: modulates the human NR3A ligand-binding domain. NR3A LBD differential scanning fluorimetry, Tm shift; 0% = protein alone, 100% = glycine-bound protein. Tm shift relative to glycine control, % at 25 µM. 340,000 tested, 2.5% active. AID 1259313;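 active means melting temperature shift of at least 10% of the positive control shift, at one fixed dose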
SENP1 inh: blocks the human SENP1 SUMO protease catalytic domain; Q9P0U3; recombinant SENP1 catalytic domain, CyPet-SUMO1-YPet FRET cleavage; inhibition, % at 10 µM; 360,000 tested, 0.21% active; AID 624204;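 active means inhibition at least 30% at 10 µM, raw YFP signal under a set limit, fluorescence ratio 0.5 to 1.5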
Target sequence (Q9P0U3 419-644 limits assumed): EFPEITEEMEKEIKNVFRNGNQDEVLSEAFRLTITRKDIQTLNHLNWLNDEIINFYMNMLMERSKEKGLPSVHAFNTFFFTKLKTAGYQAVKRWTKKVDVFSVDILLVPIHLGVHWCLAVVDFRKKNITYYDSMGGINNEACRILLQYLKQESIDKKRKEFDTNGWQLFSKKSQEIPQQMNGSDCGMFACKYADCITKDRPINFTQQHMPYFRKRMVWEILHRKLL
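Material – human SENP1 catalytic domain · Input – SENP1 enzyme, 20 pM final · Compound dosing – single concentration of 10 µM compound, 0.5% DMSO final · Timing – enzyme reaction for 50 min at room temperature, dark · Measured by – FRET fluorescence in CFP and YFP emission channels · Control set – no-enzyme wells low, DMSO-plus-enzyme wells high control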
MPTP block: blocks calcium-induced mitochondrial swelling; isolated mouse mitochondria, Ca2+ swelling absorbance, 30 min; inhibition, % at 10 µM; 360,000 tested, 1.4% active; AID 602449;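 active means inhibition of 50% or more, scaled per plate between neutral and stimulator controls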
EBI2 antag conf: EBI2 (human) antagonism, single concentration confirmation | shares compounds with EBI2 antag | EBI2 beta-arrestin luminescence, 7a,25-OHC antagonism | inhibition, % at 5 µM | 2,400 tested, 29% active;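 active means inhibition of at least 50%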
EBI2 ag: activates EBI2, counter-screen for EBI2 antagonists; shares compounds with EBI2 antag; 2,400 tested, under 10 active; EBI2-expressing cells, agonist mode, luminescence, 60 min; 0% vehicle, 100% 7α,25-dihydroxycholesterol control; AID 652000; activation, % at 5 µM;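 active means activation of at least 50%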
bGal counter: inhibits E. coli beta-galactosidase, counter-screen for EBI2 antagonists; shares compounds with EBI2 antag; purified beta-galactosidase, luminescent Galacton Star, 15 min; inhibition, % at 5 µM; 2,400 tested, 1% active; AID 652176;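 active means replicate-average signal at least 3 plate SD below neutral wells, shown as high inhibition, flagging enzyme-inhibiting false positives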;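 further: higher means stronger loss of beta-gal luminescence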
A number is an active result; . = inactive; / = no result given.

SMILES	EBI2 antag	GRIN3A LBD mod	SENP1 inh	MPTP block	EBI2 antag conf	EBI2 ag	bGal counter
COc1ccc(N2CCN(C(=O)Nc3cccc(C(F)(F)F)c3)CC2)cc1	.	.	.	.	/	/	/
O=C(c1cc2cc(Cl)ccc2o1)N1CCCCCC1	47	.	.	.	.	.	.
Cc1ccccc1N1CC(C(=O)Nc2ccc(S(=O)(=O)NCC3CCCO3)cc2)CC1=O (centres undefined)	.	.	.	.	/	/	/
CCOC(=O)N1CCN(C(=O)c2cc3cc(F)ccc3[nH]2)CC1	81	.	.	.	53	.	.
O=C(/C=C/c1ccccc1)N1CCC(c2ccccc2)C1 (centres undefined)	64	.	.	.	.	.	.
Brc1ccc(OCc2nnnn2-c2ccccc2)cc1	80	.	.	.	64	.	.
Oc1ccc(O)c(C=NNC(=S)NC2CC3CC2C2C=CCC32)c1 (centres undefined)	49	/	.	.	.	.	.
CCC1Nc2ncnc(N3CCN(c4ccccc4)CC3)c2N(Cc2ccc(OC)cc2)C1=O (centres undefined)	56	.	.	.	60	.	61
COc1ccc(N2CCN(C(=O)NC3CC(=O)N(c4ccc(OC)cc4)C3)CC2)cc1 (centres undefined)	46	.	.	.	.	.	.
O=C1C(Cc2ccccc2)Nc2ncnc(N3CCN(c4ccccc4)CC3)c2N1Cc1ccc(Br)cc1 (centres undefined)	75	.	.	.	71	.	41
Cn1cnc2c1c(=O)n(Cc1ccc(Cl)cc1Cl)c(=O)n2C	.	.	.	.	/	/	/
CCS(=O)(=O)N1CCN(C(=O)c2ccccc2)CC1	.	.	.	.	/	/	/
O=[N+]([O-])c1ccc(N2CCN(c3ccc(F)cc3)CC2)nc1	.	.	.	.	/	/	/
Cc1cccc(-n2c(C)cc(/C=C3\C(=N)N4N=C(CC(C)C)SC4=NC3=O)c2C)c1	.	.	.	.	/	/	/
O=C(/C=C/c1ccc([N+](=O)[O-])cc1)N1CCN(S(=O)(=O)c2ccccc2)CC1	90	.	.	.	61	.	.
Cc1cccc(N2CCN(C(=O)c3ccc4[nH]c(C)c(C)c4c3)CC2)c1C	69	.	.	.	51	.	.
CC1(C)Cc2c(sc(/N=C/N3CCCC3)c2C#N)C(C)(C)N1	.	.	.	.	/	/	/
Cc1ccc(CON=C2CCN(c3ncc(C(F)(F)F)cc3Cl)CC2)cc1	43	.	.	.	.	.	.
COC(=O)c1ccc(NC(=O)CN2CCN(S(=O)(=O)c3ccc(Br)cc3)CC2)cc1	.	.	.	.	/	/	/
COc1ccccc1C1CCN(C(=O)c2cnn(-c3ccccc3)c2C)CC1	54	.	.	.	.	.	.
C=CC[C@H](CC(=O)OC(C)(C)C)C(=O)OC[C@H]1CCCN1C(=O)[C@@H](CC=C)CC(=O)N(CCO)Cc1ccccc1	.	.	.	.	/	/	/
O=C(NCc1ccc(Cl)cc1)N1CCN(S(=O)(=O)c2ccccc2)CC1	44.5	.	.	.	.	.	.
CC(C)(C)NC(=O)C1CCN(C(=O)c2ccc(-c3ccccc3)cc2)CC1	48	.	.	.	.	.	.
N#C/C(=C\c1ccc([N+](=O)[O-])cc1)c1nc(C2CC2)cs1	.	.	.	.	/	/	/
O=C(c1ccc(Cl)cc1)N1CCN(c2ccc(F)cc2)CC1	51	.	.	.	.	.	.
SMILES	EBI2 antag	GRIN3A LBD mod	SENP1 inh	MPTP block	EBI2 antag conf	EBI2 ag	bGal counter
Cc1cccc(OCCNc2cc(N3CCOCC3)ccc2[N+](=O)[O-])c1	64	.	.	.	.	.	.
COc1ccccc1C1CCN(C(=O)C2CCCCC2)CC1	.	.	.	.	/	/	/
O=C(COc1ccccc1)N1CCN(S(=O)(=O)c2ccc(Cl)cc2)CC1	48.6	.	.	.	.	.	.
CCc1nc2c(OCCOc3ccccc3)cccn2c1N(C)C(=O)c1ccc(C)cc1	.	/	.	.	/	/	/
CCn1c(SCC(=O)NCCc2ccc(Cl)cc2)nnc1-c1cccs1	63.5	.	.	.	.	.	.
CCOc1ccc(-c2c(C#N)c(N)nc3sc(C(=O)c4ccccc4)c(N)c23)cc1	42	.	.	.	.	.	.
CCc1ccc(C(=O)NNC(=O)CCc2nc3ccccc3c(=O)[nH]2)cc1	.	.	.	.	/	/	/
O=C(Nc1cccc(-c2nnc(-c3ccco3)o2)c1)C(c1ccccc1)c1ccccc1	77	.	.	.	.	.	.
O=C(CSc1ccc2c(c1)OCCO2)NCCc1ccc(Cl)cc1Cl	63	.	.	.	.	.	.
O=C(NC(=S)Nc1ccccc1O)c1ccc(Cl)cc1Cl	.	.	.	.	/	/	/
CCCCNC(=S)Nc1ccccc1Cc1ccccc1	.	.	.	.	/	/	/
Cc1cc(OCC(=O)N(C)C2CCCCC2)cc(C)c1Cl	79	.	.	.	.	.	.
Cc1ccc(N(C)C(=O)N2CCN(S(=O)(=O)c3ccc4ccccc4c3)CC2)cc1	45	.	.	.	.	.	.
CCOC(=O)c1ccc(N/C=C/C(=O)c2ccc(OC)c(OC)c2)cc1	.	.	.	.	/	/	/
COc1ccc(-c2c(C#N)c(N)nc3sc(C(=O)c4ccccc4)c(N)c23)cc1	49	.	.	.	.	.	.
S=C(NCC1CCCO1)N1CCN(c2nc(-c3ccccc3)cs2)CC1 (centres undefined)	40	.	.	.	.	.	.
CC1(C(=O)NC2CCCCCC2)CCN1C(=O)Cc1ccc(-c2ccccc2)cc1 (centres undefined)	.	/	.	.	/	/	/
COc1cc(CNC2CCCC2)cc(Cl)c1OCc1ccccc1F	.	.	.	.	/	/	/
Nc1cccc(Oc2ccc3c(c2)C(=O)N(CC2CCCO2)C3=O)c1 (centres undefined)	.	.	.	.	/	/	/
O=C(NCCc1c[nH]c2ccccc12)C1CCN(S(=O)(=O)c2ccc(F)cc2)CC1	.	.	.	.	/	/	/
Cc1cccc(OCCNc2cc(N3CCN(C)CC3)ccc2[N+](=O)[O-])c1	.	.	.	.	/	/	/
COc1ccc(N2CC(C(=O)Nc3ccc(S(=O)(=O)N4CCCCC4)cc3)CC2=O)cc1 (centres undefined)	75	.	.	.	56	.	.
COc1ccc2[nH]c3c(c2c1)CCN1C(=O)C(CC(=O)NCc2ccco2)C[C@H](C(=O)N(C(C)C)C(C)C)[C@@]31C (some centres undefined)	.	.	.	.	/	/	/
CSc1nnc(C)c(=O)n1COC(=O)/C=C/c1ccccc1	.	.	.	.	/	/	/
CCOC(=O)N1CCC(N(CCOC)C(=O)Nc2ccc(CC)cc2)CC1	.	.	.	.	/	/	/
Cc1[nH]c2ccccc2c1C(=O)CSc1nc2ncc(Cl)cc2[nH]1	.	.	.	.	/	/	/
O=C(/C=C/c1ccc(Cl)cc1Cl)c1nc2ccccc2[nH]1	44	.	.	.	.	.	.
CCOC(=O)C1CCN(C(=O)c2cc3cc(F)ccc3[nH]2)CC1	62	.	.	.	.	.	.
O=C(COC(=O)c1ccc[nH]c1=O)NC1CC1	.	.	.	.	/	/	/
O=C1c2cnc3nc(SCc4cccc(Cl)c4)nn3c2CC2c3ccccc3CCN12 (centres undefined)	42	.	.	.	.	.	.

From PubChem BioAssay
